Mcl1 Bid PPI: Mcl-1/Bid interaction inhibition; Q07820; TR-FRET Mcl-1/Bid-Dy647 peptide binding, 1536-well; AID 1021; inhibition, % at 21.7 µM; 220,000 compounds, 0.97% hits;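 active means compounds that cut the binding signal by more than half at the single screening dose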;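 further: His-tagged Mcl-1 with europium anti-His antibody binding Bid BH3 peptide; 0% = Mcl-1 plus peptide wells and 100% = peptide-only wells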
Target sequence (Q07820 whole entry, looked up): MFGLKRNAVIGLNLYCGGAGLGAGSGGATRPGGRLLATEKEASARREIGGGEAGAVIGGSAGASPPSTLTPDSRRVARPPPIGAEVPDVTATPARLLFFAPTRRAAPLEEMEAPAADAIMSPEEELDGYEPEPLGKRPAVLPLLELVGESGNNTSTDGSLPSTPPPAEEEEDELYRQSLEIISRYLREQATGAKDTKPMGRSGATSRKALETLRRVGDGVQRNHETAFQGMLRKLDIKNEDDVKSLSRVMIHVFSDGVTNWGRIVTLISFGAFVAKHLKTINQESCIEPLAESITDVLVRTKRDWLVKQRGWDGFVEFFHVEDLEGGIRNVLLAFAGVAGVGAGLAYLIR
Calpain2 inh: inhibitors of pig calpain II; purified calpain II, fluorogenic peptide substrate, 30 min; 220,000 compounds, 0.37% hits; inhibition, % at 16 µM;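 active means inhibition above about 50%, limit read from the data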
Biofilm kill mix: mixtures killing C. albicans biofilm; inhibition, % at 7.6 µM; 120,000 compounds, 0.02% hits; C. albicans biofilm persisters + clotrimazole, fluorescence viability; primary screen in compound mixtures of four per well;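 further: compounds exposed to preformed 24 h biofilms for 48 h; 0% = untreated biofilm control and 100% = clotrimazole plus chlorhexidine kill blank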
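Test system: C. albicans biofilms. Buffer or medium: RPMI/MOPS medium, pH 7.0. Timing: 48 h compound exposure at 37 °C. Technique: Alamar Blue fluorescence. Evaluation: percent inhibition of biofilm viability.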
Mcl-1 Bim block: inhibitors of Bim-Mcl-1 interaction, human; Q07820; Bead-based flow cytometry, Bim peptide-Mcl-1 binding; inhibition, % at 10 µM; 190,000 compounds, 0.1% hits; in the data active means inhibition above about 40%;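 further: 0% = no compound tracer wells and 100% = peptide blocker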
Arbovirus anti: arbovirus infection inhibition. arbovirus infection cell-based antiviral screen. AID 1251. inhibition, % at 10 µM. 200,000 compounds, 0.37% hits; in the data active means inhibition above about 30%
Mcl1 Noxa PPI: disrupts binding of human Mcl-1 to Noxa peptide; inhibition, % at 21.7 µM; Q07820; 220,000 compounds, 1.5% hits; TR-FRET Mcl-1/Noxa peptide binding, 2 h; AID 1022;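 active means compounds that cut the protein-peptide binding signal by more than 50% relative to plate controls in a single-dose test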;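 further: His-tagged Mcl-1 with rhodamine Noxa BH3 peptide and terbium anti-His antibody; 0% = Mcl-1 plus Noxa peptide wells and 100% = peptide-only wells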
Numbers without * were called inactive. Only some compounds are listed: those with a hit (about 2.8% of all), similar ones and a draw of the others.

`COC(=O)c1ccc(Sc2ccccn2)c([N+](=O)[O-])c1` gave Mcl1 Bid PPI 54.8*, Calpain2 inh -7.5, Biofilm kill mix 6.2, Mcl-1 Bim block -5.0, Arbovirus anti -0.4 and Mcl1 Noxa PPI -2.0.
Cn1c(SCC(=O)N/N=C/C=C/c2ccco2)nc2ccccc21 was read as Mcl1 Bid PPI -10.4, Calpain2 inh -5.8, Biofilm kill mix 12.7, Mcl-1 Bim block -3.0, Arbovirus anti -0.7 and Mcl1 Noxa PPI 37.5.
For Cn1c(=O)c2ncn(CC(=O)Nc3cccc(-c4nc5ccccc5s4)c3)c2n(C)c1=O the results were Mcl1 Bid PPI -39.6, Calpain2 inh -194.4, Mcl-1 Bim block 0.0, Arbovirus anti -11.9 and Mcl1 Noxa PPI 63.5*.
COc1ccc(CS(=O)c2nc(C)cc(C)c2S(C)(=O)=O)cc1 (stereo not drawn) was read as Mcl1 Bid PPI -4.4, Calpain2 inh 0.3, Biofilm kill mix 10.3, Mcl-1 Bim block 0.0, Arbovirus anti 0.3 and Mcl1 Noxa PPI 13.7.
CCC(=O)Nc1ccc(Cl)c(NC(=S)NC(=O)c2cc3ccccc3o2)c1 was read as Mcl1 Bid PPI 3.9, Calpain2 inh 51.4*, Biofilm kill mix 18.6, Mcl-1 Bim block 4.0, Arbovirus anti -14.6 and Mcl1 Noxa PPI 26.0.
For CC1=NOC(=O)/C1=C/c1ccc(-c2ccc(Cl)cc2)o1 the results were Mcl1 Bid PPI 67.2*, Calpain2 inh -12.9, Mcl-1 Bim block 0.0, Arbovirus anti -45.3 and Mcl1 Noxa PPI 67.0*.
For CCCCC[C@H](O)/C=C/[C@@H]1[C@@H](C/C=C\CCCC(=O)O)[C@@H](O)C[C@H]1O the results were Mcl1 Bid PPI -0.5, Calpain2 inh 26.5, Biofilm kill mix 4.9, Mcl-1 Bim block -2.0, Arbovirus anti 17.2 and Mcl1 Noxa PPI 9.9.
For COc1ccc(OC)c(S(=O)(=O)Nc2ccc(O)c3ccccc23)c1 the results were Mcl1 Bid PPI -19.6, Calpain2 inh -25.6, Biofilm kill mix 12.7, Mcl-1 Bim block 0.0, Arbovirus anti -37.2 and Mcl1 Noxa PPI 50.5*.
`CCCC1(CCC)NC(=O)N(CC(=O)c2cc(C)n(-c3ccc4c(c3)OCO4)c2C)C1=O` gave Mcl1 Bid PPI 51.4*, Calpain2 inh 32.0, Biofilm kill mix 17.8, Mcl-1 Bim block 25.0, Arbovirus anti 11.6 and Mcl1 Noxa PPI 7.7.
For CCOc1c(Cl)cc(CNc2ccc(N3CCCC3)cc2)cc1OC the results were Mcl1 Bid PPI -19.0, Calpain2 inh 2.1, Biofilm kill mix 14.8, Mcl-1 Bim block 9.0, Arbovirus anti -7.1 and Mcl1 Noxa PPI 88.4*.
C/C(N)=C(/C#N)C(=O)CSc1nnc(Nc2cccc(C)c2C)s1 was read as Mcl1 Bid PPI -27.9, Calpain2 inh -29.4, Mcl-1 Bim block -4.0, Arbovirus anti 1.9 and Mcl1 Noxa PPI 47.2.
Screening O=c1c2c([N+](=O)[O-])cc([N+](=O)[O-])cc2sn1-c1ccc(Br)cc1 returned Mcl1 Bid PPI 30.8, Calpain2 inh -7.4, Biofilm kill mix 17.1, Mcl-1 Bim block -16.0, Arbovirus anti -8.9 and Mcl1 Noxa PPI 91.3*.
For O=C(Nc1ccc(Cl)c([N+](=O)[O-])c1)c1ccncc1 the results were Mcl1 Bid PPI 2.4, Calpain2 inh -7.6, Biofilm kill mix 9.9, Mcl-1 Bim block -2.0, Arbovirus anti 0.3 and Mcl1 Noxa PPI 4.0.
`CCN(CC)C(=O)N1CCN(C(=O)N(CC)CC)CC1` gave Mcl1 Bid PPI -31.8, Calpain2 inh -21.5, Biofilm kill mix 0.6, Mcl-1 Bim block -2.0, Arbovirus anti 4.6 and Mcl1 Noxa PPI -7.9.
Screening Cn1cnnc1SCC(=O)Nc1sc2c(c1C(N)=O)CCC2 returned Mcl1 Bid PPI -64.3, Calpain2 inh -112.2, Mcl-1 Bim block -1.0, Arbovirus anti -29.1 and Mcl1 Noxa PPI 99.8*.
O=c1c2cnn(-c3ccccc3)c2nc(-c2ccco2)n1-c1ccccc1 was read as Mcl1 Bid PPI 58.4*, Calpain2 inh -49.2, Mcl-1 Bim block 2.0, Arbovirus anti -0.7 and Mcl1 Noxa PPI 23.2.
CC(C)(C)n1nnnc1C(c1ccc(C(F)(F)F)cc1)N(Cc1ccc(F)cc1)Cc1ccco1 (stereo not drawn) was read as Mcl1 Bid PPI -6.8, Calpain2 inh -3.5, Biofilm kill mix 10.9, Mcl-1 Bim block -7.0, Arbovirus anti 32.2* and Mcl1 Noxa PPI -3.9.
CC1=NOC(=O)/C1=C\c1ccc(-c2ccc(Br)cc2)o1 was read as Mcl1 Bid PPI 40.4, Calpain2 inh -28.9, Biofilm kill mix 17.9, Mcl-1 Bim block -3.0, Arbovirus anti -22.2 and Mcl1 Noxa PPI 65.8*.
For Cc1ccc(-c2noc(CCCN3C(=O)c4ccccc4C3=O)n2)cc1 the results were Mcl1 Bid PPI -10.7, Calpain2 inh 16.3, Mcl-1 Bim block 0.0, Arbovirus anti 5.1 and Mcl1 Noxa PPI -9.0.
`CC(=O)c1ccc(NC(=O)Nc2ccccc2)cc1` gave Mcl1 Bid PPI 3.1, Calpain2 inh 23.5, Mcl-1 Bim block -1.0, Arbovirus anti 7.6 and Mcl1 Noxa PPI 11.4.
Screening NC(=O)/C(=C\c1ccccc1)NC(=O)c1ccc(NC(=O)c2ccccc2)cc1 returned Mcl1 Bid PPI -5.6, Calpain2 inh -20.6, Biofilm kill mix 20.6 and Mcl1 Noxa PPI 19.8.
Screening O=c1[nH]c(=S)[nH]c(O)c1N=Nc1ccc(-c2ccccc2)cc1[N+](=O)[O-] returned Mcl1 Bid PPI -41.2, Calpain2 inh 33.3, Biofilm kill mix 12.5, Mcl-1 Bim block -1.0, Arbovirus anti 6.4 and Mcl1 Noxa PPI 91.9*.
Screening O=C(COC(=O)CCc1nc2ccccc2c(=O)[nH]1)Nc1ccc2c(c1)OCO2 returned Mcl1 Bid PPI -15.9, Calpain2 inh -26.6, Biofilm kill mix 13.7 and Mcl1 Noxa PPI 25.5.
`Cc1oc2c(O)c(O)ccc2c(=O)c1-c1cnn(-c2ccccc2)c1` gave Mcl1 Bid PPI -53.9, Calpain2 inh 8.0, Mcl-1 Bim block 0.0, Arbovirus anti 1.0 and Mcl1 Noxa PPI 55.9*.
N#Cc1cc2c(nc1SCC(=O)Nc1sc3c(c1C#N)CCC3)CCC2 was read as Mcl1 Bid PPI -29.2, Calpain2 inh -76.6, Mcl-1 Bim block -1.0, Arbovirus anti -3.2 and Mcl1 Noxa PPI 7.3.
Cc1ccccc1OCC(=O)Nc1cc(S(=O)(=O)N2CCCCC2)ccc1N1CCN(C)CC1 was read as Mcl1 Bid PPI -17.4, Calpain2 inh -6.8, Biofilm kill mix 10.2, Mcl-1 Bim block 0.0, Arbovirus anti 1.1 and Mcl1 Noxa PPI 7.3.
`CSc1cnn(-c2ccccc2)c(=O)c1SC` gave Mcl1 Bid PPI -22.7, Calpain2 inh -21.1, Mcl-1 Bim block 0.0 and Arbovirus anti 3.3.
Cc1ccc(CNC(=O)CCS(=O)(=O)c2cccc3nonc23)cc1 was read as Mcl1 Bid PPI 93.1*, Calpain2 inh -25.0, Mcl-1 Bim block -1.0, Arbovirus anti 5.8 and Mcl1 Noxa PPI 4.4.
Screening CC(C)(C)c1ccc2c(c1)C(=O)c1ccccc1C2=O returned Mcl1 Bid PPI -37.0, Calpain2 inh -3.1, Biofilm kill mix 18.6, Mcl-1 Bim block -1.0, Arbovirus anti -2.1 and Mcl1 Noxa PPI -13.7.

Assay outcomes (PubChem)
